Screens as filed in PubChem.
The list is not random: actives were taken first. Their share in the collection is about 1.4%.
thrombin 1536 – human alpha-thrombin inhibitors, primary screen, counter-screen for coagulation protease inhibitor project, biochemical, 1536-well, fluorogenic AMC substrate; AID 1046, 2008; 220,000 tested, 0.26% active; Boc-VPR-AMC fluorogenic substrate cleavage; Prothrombin (Homo sapiens), P00734; inhibition, % at 5 µM;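 active means inhibition at or above 40%; inactive means inhibition below 40%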
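Material: Human alpha-thrombin protein | Buffer or medium: pH 7.5 Tris-saline with Tween 20 | Reagent: Boc-VPR-AMC substrate, 15 µM final | Schedule: Reaction at ambient temperature | Detection: AMC fluorescence at 355 nm excitation and 460 nm emission | Evaluation: Percent inhibition scaled between no-compound controls and no-enzyme blanks | Controls: no-compound enzyme wells and no-enzyme blanks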
Calpain2 inh – inhibitors of pig calpain II, primary screen, biochemical, fluorogenic peptide substrate, 1536-well | purified calpain II, 30 min | inhibition, % at 16 µM | 220,000 tested, 0.37% active | AID 1236, 2008;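 active means inhibition above about 50%, limit read from the data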
Furin inhibitor – human furin inhibitors, primary screen, biochemical, fluorescence intensity | P09958 | purified furin, fluorogenic substrate cleavage | inhibition, % at 20 µM or 30 µM | 220,000 tested, 0.061% active | AID 463115, 2010; in the data active means inhibition above about 25%
FXIIa inh 1536 – human FXIIa protease inhibitors, primary screen, biochemical, 1536-well | Coagulation factor XII (Homo sapiens), P00748 | AID 800, 2007 | 220,000 tested, 0.3% active | purified FXIIa, Boc-QGR-AMC fluorogenic substrate, 2 h | inhibition, % at 5 µM; in the data active means inhibition above about 40%
Target sequence (P00748 20-372 limits assumed): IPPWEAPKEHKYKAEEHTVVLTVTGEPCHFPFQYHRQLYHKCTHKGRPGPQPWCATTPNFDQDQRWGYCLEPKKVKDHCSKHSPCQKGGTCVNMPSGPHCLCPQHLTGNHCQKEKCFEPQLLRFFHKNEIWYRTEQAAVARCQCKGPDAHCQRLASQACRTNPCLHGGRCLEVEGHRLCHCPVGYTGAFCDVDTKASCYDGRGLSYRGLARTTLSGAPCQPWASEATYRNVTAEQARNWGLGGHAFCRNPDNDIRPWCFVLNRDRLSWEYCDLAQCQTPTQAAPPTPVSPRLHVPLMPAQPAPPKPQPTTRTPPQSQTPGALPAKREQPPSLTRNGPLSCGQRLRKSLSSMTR
Target sequence (P00748 373-615 limits assumed): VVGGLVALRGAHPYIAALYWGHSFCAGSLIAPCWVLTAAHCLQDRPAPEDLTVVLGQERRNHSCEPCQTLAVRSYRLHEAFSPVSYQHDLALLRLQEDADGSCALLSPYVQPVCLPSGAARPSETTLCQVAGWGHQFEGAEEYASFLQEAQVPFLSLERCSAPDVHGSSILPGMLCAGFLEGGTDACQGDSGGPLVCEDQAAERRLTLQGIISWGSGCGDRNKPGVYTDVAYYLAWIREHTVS
KLK5 inh – human KLK5 protease inhibitors, primary screen, biochemical, 1536-well; Kallikrein-5 (Homo sapiens), Q9Y337; recombinant hK5, fluorogenic AMC substrate cleavage; 210,000 tested, 0.59% active; inhibition, % at 5 µM;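 active means inhibition of 40% or more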
FXIa inh 1536 – human FXIa protease inhibitors, primary screen, biochemical, 1536-well; inhibition, % at 5 µM; Coagulation factor XI (Homo sapiens), P03951; AID 798, 2007; 220,000 tested, 0.14% active; purified FXIa, Boc-Glu-Ala-Arg-AMC fluorogenic substrate;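 active means inhibition of at least 40%; inactive means inhibition below 40%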;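 further: fluorescence of freed AMC excited at 355 nm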
A number is an active result; i = inactive; nt = no result shown.

SMILES	thrombin 1536	Calpain2 inh	Furin inhibitor	FXIIa inh 1536	KLK5 inh	FXIa inh 1536
CN1CCN(c2ncnc3c2c(-c2ccccc2)cn3-c2ccc(F)cc2)CC1	i	i	i	i	i	i
O=C(O)c1cc(/C=N\O)ccc1OCc1ccccc1	i	i	i	i	51	i
CCOC(=O)c1cc(-c2ccccc2)sc1NC(=O)CN1C(=O)NC(CC)(c2ccc(F)cc2)C1=O (centres undefined)	i	i	i	i	i	i
O=C(CC1Oc2ccccc2NC1=O)NCCCN1CCN(C2CCCCC2)CC1 (centres undefined)	nt	nt	i	nt	nt	nt
CCOc1ccccc1NC(=O)C1CCCN(S(=O)(=O)c2cccc3nsnc23)C1 (centres undefined)	i	i	i	i	121.2	i
O=C(CSc1nc2ccccc2c(=O)n1Cc1ccco1)N1CCCC1	i	i	i	i	i	i
CC1(C)CC(=O)C=C(NNC(=O)c2ccccc2O)C1	i	i	i	60	i	i
CCCCOCCCNC(=O)C1CCCCC1	i	i	i	i	41	i
O=C(Nc1ccc(Nc2ccncc2)cc1)c1ccc(Nc2ccnc3ccc([N+](=O)[O-])cc23)cc1	i	51	i	i	i	i
Nc1nnc(SCCCC(=O)c2ccccc2)s1	46	i	i	i	i	i
O=[N+]([O-])c1ccc(C(=S)N2CCN(c3ccc(F)cc3)CC2)cc1	i	i	i	i	i	i
COc1ccccc1NC(=O)/C=C\C(=O)O	i	77	i	i	i	i
c1cnc2c(OCc3nc4ccccc4[nH]3)cccc2c1	i	56	i	i	i	i
Cc1ccc(S(=O)(=O)NNC(=O)c2ccc(O)cc2)cc1	i	i	i	i	53	i
CCOc1ccc(-n2c(SCC(=O)Nc3cc(C)on3)nnc2-c2c[nH]c3ccccc23)cc1	i	i	i	48	i	i
CC1=NN(c2ccccc2)C(=O)C1C=Nc1ccc(N(C)C)cc1 (centres undefined)	i	i	i	i	i	i
CS(=O)(=O)N(Cc1ccco1)CC(O)Cn1c2ccccc2c2ccccc21 (centres undefined)	i	i	i	i	44	i
CN(C)S(=O)(=O)N1CCc2ccccc21	i	i	i	i	72	i
O=C(CCSc1ccccc1)NC1CCCCCC1	i	i	i	i	i	i
Cc1cc(NC(=O)CCN2C(=O)/C(=C/c3ccccc3F)SC2=S)no1	i	i	i	95	i	i
CS(=O)(=O)n1nc(-c2ccc(Cl)cc2)nc1N	i	i	i	i	i	i
CC(=O)Nc1ccc(NC(=O)CSc2nccn2Cc2ccccc2)cc1	i	i	i	i	57.4	i
COc1cnc(SCc2c(Cl)cccc2Cl)nc1Cl	i	51	i	i	i	i
CCc1nnc(NC(=O)CSc2nc3ccccc3o2)s1	i	i	i	i	41.8	i
O=C1c2oc3ccccc3c(=O)c2C(c2cccc(F)c2)N1CCCO (centres undefined)	i	i	i	51	i	i
SMILES	thrombin 1536	Calpain2 inh	Furin inhibitor	FXIIa inh 1536	KLK5 inh	FXIa inh 1536
O=C(c1ccco1)N1CCN(C(=O)N2CCCCC2)CC1	i	i	i	i	i	i
CC(C)OCCCn1c(=S)[nH]c2cc3c(cc2c1=O)OCO3	44	i	i	i	45	i
C=C(C)c1cccc(C(C)(C)NC(=O)NCc2ccc(OC)cc2)c1	i	i	i	i	i	i
Cc1sc2ncnc(SC(C)C(=O)N3c4ccccc4Sc4ccccc43)c2c1C (centres undefined)	i	i	i	i	i	i
CCOC(=O)C1=C(C)OC(N)=C(C#N)C1c1cc2c(cc1[N+](=O)[O-])OCO2 (centres undefined)	74	i	i	i	i	i
CCOC(=O)c1c(-c2ccccc2)csc1NC(=O)CSc1nnnn1C	i	i	i	i	i	i
C=CCNC(=S)Nc1c(C(=O)OC)[nH]c2cc(OC)ccc12	i	i	i	i	i	i
COc1ccc(-c2cc(C(=O)NC(Cc3cc4ccccc4[nH]3)C(=O)O)c(C)o2)cc1OC (centres undefined)	i	52	i	i	nt	i
OC1(c2cccc(C(F)(F)F)c2)CCN(Cc2nnnn2Cc2ccccc2)CC1	i	i	i	i	i	i
CCOC(=O)CN(C)C(=O)CCc1nnc(-c2ccsc2)o1	i	i	i	i	i	i
O=C(CC1CC2CCC1C2)Nc1nc(-c2ccccn2)cs1 (centres undefined)	i	i	i	i	86.9	i
CC(=O)/C(N=Nc1ccc(-n2ccc(C(F)(F)F)n2)cc1)=C(\C)O	i	93	i	i	i	i
COc1ccc(CNc2nc(-c3cccnc3)nn2C(C)=O)cc1	99.2	i	i	i	i	i
O=C(Nc1nc(-c2ccncc2)cs1)c1ccc(F)cc1	i	i	i	i	i	i
CC(=O)N1CCN(c2ccc([N+](=O)[O-])cc2)CC1	i	i	i	i	i	i
CCC(=O)n1nc(-c2ccc(Cl)cc2)nc1SC	56.8	i	i	i	i	i
CC(C)(C)NC(=O)NC(=O)CSc1nnc(-c2ccccc2F)n1N	i	i	i	i	i	i
O=C1CC(Nc2ccc(N3CCOCC3)cc2)C(=O)N1c1ccccc1F (centres undefined)	i	i	i	i	i	i
Cc1nc(SCc2c(F)cccc2Cl)n[nH]1	i	i	i	i	i	i
CC(=O)SC(C)CC(=O)Nc1ccccc1 (centres undefined)	i	i	i	i	i	i
Cc1cc(C)c(S(=O)(=O)ON2C(=O)c3ccccc3C2=O)cc1C	56	i	i	i	i	72
Cc1cc(=O)oc2cc(NC(=O)CC3(CC(=O)O)CCCC3)ccc12	i	i	i	i	52	i
c1ccc(-c2cn(-c3ccccc3)c3ncnc(N4CCCCC4)c23)cc1	i	53	i	i	i	i
CN(C)S(=O)(=O)c1cccc(NC(=O)COC(=O)c2cn(-c3ccccc3)nc2-c2ccccc2)c1	i	i	i	i	i	i
CC(=O)N1CCN(C2=NC(=O)C(=C3CCCCC3)S2)CC1	i	i	i	i	i	i
O=C1c2ccccc2NC(c2ccc(O)cc2)N1/N=C/c1ccc(O)cc1 (centres undefined)	i	i	i	i	i	i
O=C(CCC(=O)OCc1ccc(C(=O)Oc2ccc(Cl)cc2)cc1)Nc1ccccc1	i	i	i	i	52	i
CCCCN1C(=O)C(NC(=O)CC(C)C)(C(F)(F)F)C2=C1CC(C)(C)CC2=O (centres undefined)	i	i	i	i	i	i
